Bioassay records from PubChem BioAssay.
STEP inh – inhibitors of human striatal-enriched phosphatase STEP; recombinant STEP, OMFP fluorogenic substrate, fluorescence; inhibition, % at 20 µM; 360,000 tested, 0.25% active;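 active = inhibition at 20 µM, scaled per plate between control wells, above about 37%, limit read from the data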;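 note: 0% = DMSO with enzyme and substrate and 100% = substrate only without enzyme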
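medium = Bis-Tris buffer pH 6.0, 2.5 mM DTT, 0.005% Tween 20 | test system = STEP (striatal-enriched tyrosine phosphatase) enzyme, cell-free | measure = normalized % inhibition | compound dosing = 20 µM, 1% DMSO | also added = 25 µM OMFP | schedule = reaction 20 min, ambient temperature | measured by = fluorescence read at 480 nm ex / 540 nm em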
LMPTP inh – blocks human LMPTP phosphatase; AID 651560; recombinant LMPTP-A, OMFP fluorogenic substrate, fluorescence intensity; inhibition, % at 20 µM; P24666; 360,000 tested, 0.22% active;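 active = compounds that cut the enzyme signal by at least half of the control window in the single-dose screen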;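 note: plate controls were DMSO wells with enzyme plus substrate for no effect and substrate without enzyme for full effect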
Target sequence (P24666 whole entry, looked up): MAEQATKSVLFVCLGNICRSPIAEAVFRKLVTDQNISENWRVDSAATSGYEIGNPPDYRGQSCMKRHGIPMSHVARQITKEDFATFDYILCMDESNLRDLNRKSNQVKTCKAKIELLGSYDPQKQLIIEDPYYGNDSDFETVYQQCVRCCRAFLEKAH
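test system = LMPTP-A | amount = 0.625 nM LMPTP-A final | reagent = fluorogenic phosphatase substrate OMFP at 400 µM final | incubation = 50 min at room temperature | benchmarks = no-enzyme low control, uninhibited high control | medium = Bis-Tris pH 6.0, DTT, detergent | signal = fluorescence intensity of OMFP turnover product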
SUMO1 PPI mod – modulators of human SUMO1-mediated protein-protein interactions; inhibition, % at 20 µM; 360,000 tested, 0.33% active; SUMO1 binding to a labelled peptide, TR-FRET, 1 h; in the data active = inhibition above about 37%
Target sequence (P63165 whole entry, looked up): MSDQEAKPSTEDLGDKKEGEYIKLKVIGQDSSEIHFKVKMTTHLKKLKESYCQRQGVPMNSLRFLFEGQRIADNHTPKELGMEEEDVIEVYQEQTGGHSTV
Scp1 inh – blocks human Scp-1 phosphatase activity | Q9GZU7 | Recombinant Scp1, phosphopeptide, malachite green phosphate absorbance | inhibition, % at 20 µM | 340,000 tested, 0.88% active | AID 493091;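 active = inhibition above about 50% at 20 µM, limit read from the data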;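 note: plate controls were DMSO wells with enzyme for no effect and wells lacking enzyme for full effect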
Target sequence (Q9GZU7 76-261 limits assumed): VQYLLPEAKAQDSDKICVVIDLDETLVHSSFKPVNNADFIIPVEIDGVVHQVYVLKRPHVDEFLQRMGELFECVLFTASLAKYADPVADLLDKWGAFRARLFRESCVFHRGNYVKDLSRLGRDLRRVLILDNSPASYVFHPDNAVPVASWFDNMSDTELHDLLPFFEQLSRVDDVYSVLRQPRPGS
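Times: enzyme reaction 45 min at room temperature, colour 5 min, stabilisation 30 min. Material: SCP-1 catalytic fragment, aa 76-261. Medium: Acidic Tris acetate buffer with magnesium and detergent. Signal: colorimetric free-phosphate detection, absorbance 630 nm. Read-out basis: % inhibition of SCP-1 phosphate liberation. Reagent: Phosphorylated 17-residue peptide substrate.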
HKDC1 inhibitor – inhibitors of human hexokinase HKDC1; Q2TB90; recombinant HKDC1, G6PDH/diaphorase resazurin coupled fluorescence; inhibition, % at 20 µM; 340,000 tested, 0.16% active;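 active = inhibition above about 35% when tested at 20 µM, limit read from the data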;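 note: plate controls were DMSO wells with enzyme for no effect and DMSO wells lacking enzyme for full effect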
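Test system: recombinant HKDC1 (HK5) hexokinase enzyme, produced in-house; Amount: enzyme 5 µg/mL final; Buffer or medium: Tris pH 8.0 buffer with MgCl2, Tween-20, BSA, BME; Reagent: glucose and ATP substrates; Doses: 20 µM test compound, 1% DMSO; Incubation: 90 min reaction incubation at room temperature, dark; Detection: resorufin fluorescence at 613 nm.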
DNMT1 block – blocks human DNA methyltransferase DNMT1; DNMT1 molecular beacon, Hinp1I cleavage, fluorescence; inhibition (reported as % activation of signal), % at 10 µM; 360,000 tested, 0.83% active; in the data active = inhibition above about 50%
Scp-1 conf – Scp-1 (human) inhibition, single-dose confirmed | 2,500 tested, 61% active | inhibition, % at 20 µM | shares compounds with Scp1 inh | recombinant SCP-1 catalytic domain, phosphate release, malachite green absorbance;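 note: plate controls were DMSO with enzyme for no effect and buffer wells lacking enzyme for full effect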
Scp-1 MG ctr – counter-screen for Scp-1 inhibitors: colorimetric interference; shares compounds with Scp1 inh; Colorimetric interference counterscreen, malachite green absorbance 630 nm; 2,500 tested, under 10 active; apparent inhibition (interference), % at 20 µM;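 note: compounds added after enzyme reaction finished so only phosphate colour detection is probed; plate controls were DMSO wells with completed Scp-1 reaction for no effect and substrate wells lacking enzyme for full effect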
Scp1 DSF – Scp-1 (human) binding by thermal shift; shares compounds with Scp1 inh; Recombinant SCP1, Sypro Orange thermal shift Tm; thermal shift relative to vanadate control, % at 40 µM; 1,500 tested, 25% active;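 active = substances whose mean melting-temperature shift, as a percentage of the reference inhibitor's shift, reaches about 5.3%, limit read from the data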;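 note: 0% = Tm of DMSO wells and 100% = Tm with sodium orthovanadate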
Active calls of the source: *; nt = no result given. An excerpt weighted towards active compounds, which were near 1.8% of everything screened.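 Rule for the calls, unless noted: active = inhibition of at least 30% at 20 µM; inactive = the rest.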

SMILES	STEP inh	LMPTP inh	SUMO1 PPI mod	Scp1 inh	HKDC1 inhibitor	DNMT1 block	Scp-1 conf	Scp-1 MG ctr	others
Cc1cccc(-c2nc(S(=O)(=O)c3ccccc3)c(N3CCOCC3)o2)c1	-1	1	6	54*	3	-4	0	4
O=C1/C(=C\c2ccco2)SC(=S)N1c1ccccc1	0	1	-6	-7	-8	0	nt	nt
N#C/C(=C\c1cccn1S(=O)(=O)c1cccc([N+](=O)[O-])c1)S(=O)(=O)c1ccc(F)cc1	0	-1	-14	nt	nt	-1	nt	nt
O=C(COc1c(F)c(F)cc(F)c1F)NNC(=O)CC1CCS(=O)(=O)C1 (centres undefined)	1	0	-3	2	-5	2	nt	nt
Cc1cc(NC(=O)CSCC(=O)N(c2cccc(Cl)c2)C(C(=O)NC2CCCCC2)c2ccc(O)c(O)c2)no1 (centres undefined)	-2	-1	6	50*	-5	8	6	-15
CCc1ccc(C(C)NC(=O)Cn2cnc3c(=O)n(C)c(=O)n(C)c32)cc1 (centres undefined)	-1	0	0	-2	-4	-1	-1	-2
O=C(CN1CCOCC1)N1CCOCC1	0	3	0	1	-7	1	nt	nt
O=C(NCc1cccnc1)c1cc(C2CCCCN2S(=O)(=O)c2cccs2)on1 (centres undefined)	-1	-2	-2	nt	nt	0	nt	nt
O=C(O)C1CCCCC1C(=O)Nc1cccc(Br)c1 (centres undefined)	98*	61*	12	84*	-1	103*	63*	-14	Scp1 DSF=-25
Cc1ccn2c(=O)nc(SCC(=O)NCc3ccccc3)nc2c1	-1	16	10	87*	-2	3	61*	-13	Scp1 DSF=5.7*
CC1(C(=O)NCc2cccs2)CCN1C(=O)Cc1ccc(Cl)cc1Cl (centres undefined)	0	-1	3	nt	nt	6	nt	nt
Cc1cc(C(=O)O)cc(S(=O)(=O)NNC(=O)c2cccs2)c1C	2	-1	5	53*	6	3	-7	-13
CC(C)(C)OC(=O)C(Oc1ccccc1[N+](=O)[O-])C(=O)OC(C)(C)C	nt	0	2	nt	nt	nt	nt	nt
CCOC(=O)C1=C[C@@H](c2ccccc2)N(S(=O)(=O)c2ccc(C)cc2)[C@H]1c1ccc(OC)cc1	5	3	0	nt	nt	12	nt	nt
CCOC(=O)CSc1nnc(-c2cc(OC)c(OC)c(OC)c2)o1	-2	0	4	2	1	-2	nt	nt
Cc1ccc(S(=O)(=O)NCCC(=O)NC2CCCCC2C)cc1 (centres undefined)	3	-1	0	-7	-4	0	nt	nt
Cc1cccc(N2CCN(C(=O)c3ccc(S(=O)(=O)N(C)c4ccccc4)cc3)CC2)c1C	0	4	-4	99*	13	-5	75*	-17	Scp1 DSF=-26
CCOC(=O)[C@]12CCCC=C1N(Cc1cccc3ccccc13)C(=O)[C@H](CC(=O)NCCc1ccccc1OC)C2	nt	5	-3	nt	nt	nt	nt	nt
CCOC(=O)C1(C)CCCN(C(=O)c2ccc(C)c(F)c2)C1 (centres undefined)	-2	-1	-5	nt	nt	8	nt	nt
CCCCN(C(=O)c1cccc(-n2cccc2)c1)c1c(N)n(CCCC)c(=O)[nH]c1=O	3	3	16	70*	0	46	12	-22
COC(=O)[C@H](Cc1ccccc1)NC(=O)/C=C/[C@H]1O[C@@H](n2ccc(=O)[nH]c2=O)[C@H](O)[C@@H]1O	7	-1	2	nt	nt	6	nt	nt
C=C1c2cccc(OC)c2O[C@H](C(=O)OCC)[C@@H]1CC(CC)CCCC (some centres undefined)	0	2	5	94*	4	5	34*	-23	Scp1 DSF=-11
Cc1ccc2nc(-c3ccco3)c(CC3CCCCC3)n2c1	-1	0	0	nt	nt	1	nt	nt
O=C(CN1C(=O)c2ccccc2C1=O)NN1C(=O)c2ccccc2C1=O	1	4	0	56*	9	6	-16	-13
Cc1cc(C)nc(/N=C(\N)Nc2ccc(OCCC(C)C)cc2)n1	-5	1	11	-5	-4	-4	nt	nt
SMILES	STEP inh	LMPTP inh	SUMO1 PPI mod	Scp1 inh	HKDC1 inhibitor	DNMT1 block	Scp-1 conf	Scp-1 MG ctr	others
CCCN(C(=O)c1cc2c(s1)CCC2)c1c(N)n(Cc2ccccc2)c(=O)[nH]c1=O	-1	12	6	53*	7	53*	46*	-17	Scp1 DSF=-3
CCCCCC(=O)NNC(=O)c1c(O)c2ccccc2n(CC)c1=O	0	-2	1	-1	-6	1	nt	nt
COc1cc(C2c3c([nH]c(=O)[nH]c3=O)Nc3ccc4ccccc4c32)ccc1O (centres undefined)	2	0	-9	-7	-1	-1	nt	nt
Cc1c(/C(O)=C2/C(=O)C(=O)N(CCN3CCOCC3)C2c2ccco2)cnn1-c1ccccc1 (centres undefined)	1	1	-6	-4	-9	0	-13	-7
O=C(NN=C1CCCC1)c1cc(O)cc(O)c1	12	7	38	52*	5	8	53*	-1	Scp1 DSF=-8
Cc1ccc(S(=O)(=O)N2CCN(C(=O)/C=C/c3ccco3)CC2)cc1	3	3	-8	71*	-6	38	71*	-4	Scp1 DSF=-4
CCc1nc2ccc(C(=O)NCc3cccs3)cn2c1N(C)Cc1nccs1	-1	-1	1	nt	nt	4	nt	nt
COc1ccc(N(CC(=O)N/N=C/c2cccs2)S(=O)(=O)c2ccccc2)cc1	1	1	-6	-7	-6	-5	nt	nt
O=C(O)c1ccc(-n2c(-c3cc(-c4ccco4)[nH]n3)n[nH]c2=S)cc1	6	-2	27	67*	-2	43	69*	-8	Scp1 DSF=-6
CCOc1cc(/C=C2\SC(=O)N(CC(=O)Nc3ccccc3F)C2=O)cc([N+](=O)[O-])c1O	4	2	-25	85*	14	0	62*	-7	Scp1 DSF=21*
O=C(O)Cc1ccc(NC(=O)c2ccc3c(c2)C(=O)N(Cc2ccco2)C3=O)cc1	16	3	-10	69*	-4	38	58*	-16	Scp1 DSF=6.8*
CN(Cc1ccccc1)C(=O)COC(=O)/C=C/c1ccco1	8	12	-12	65*	2	32	62*	-9	Scp1 DSF=-13
